# Screening data (PubChem)
# This is a sample that favours compounds with a hit; in the whole collection about 3.2% have one here.
# mABHD4 FP: inhibitors of mouse ABHD4; inhibition, % at 8.92 µM; purified mABHD4, FP-Rh probe fluorescence polarization; actives 0.54% (n = 370,000); Q8VD66;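 active = inhibition exceeding the mean over every tested compound plus 3 SD, cut at about 30% in these data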
#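 Test system: mABHD4 protein; Read-out basis: % inhibition; Incubation: 45 min + 60 min at 25 °C; Repeats: single replicate; Technique: fluorescence polarization with parallel and perpendicular emission, 525/598 nm; Compound: 8.92 µM, single dose; Benchmarks: full inhibition S159A mutant plus DMSO, zero as sample-well median.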
# HTRA1 inhibitor: HTRA1 (human) protease inhibition; recombinant HTRA1, FP-rhodamine activity-based probe, fluorescence polarization; inhibition, % at 5.96 µM; actives 0.5% (n = 340,000); Q92743; in the data active = inhibition above about 36%
# DAGLB inh: diacylglycerol lipase beta (human) inhibition; Q8NCG7; HEK293T DAGLB membrane lysate, EnzChek fluorogenic substrate; inhibition, % at 5.17 µM; AID 504411; actives 0.059% (n = 340,000); in the data active = inhibition above about 34%
# LEDGF integ inh: blocks HIV-1 LEDGF/p75-dependent DNA integration; inhibition, % at 3.7 µM; actives 0.64% (n = 370,000); TR-FRET IN-LEDGF/p75 DNA integration, Eu/Cy5;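 active = inhibition above the screen-wide mean plus 3 SD, cut at about 13% in these data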;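 note: signal is the Cy5 over europium emission ratio at 671 and 618 nm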
# PRMT1 FP inh: inhibitors of human PRMT1; Q99873; recombinant PRMT1, activity-based probe fluorescence polarization; inhibition, % at 2.79 µM; actives 1.3% (n = 370,000);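 active = inhibition above about 21% made by adding two undisclosed values, limit read from the data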
# rCAG RNA binder: binds r(CAG) RNA repeats; r(CAG) RNA repeat, TO-PRO-1 dye displacement fluorescence; inhibition, % at 3 µM; actives 1.3% (n = 370,000);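 active = inhibition above the plate cutoff, the mean of all test compounds on that plate plus 3 SD, cut at about 35% in these data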;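 note: higher means more dye released from RNA so lower well fluorescence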
# IN multimer act: HIV-1 integrase multimerization activation, counter-screen. TR-FRET HIV-1 integrase multimerization, biochemical. activation, % at 7.7 µM. actives 17% (n = 2,000). AID 1053131. shares compounds with LEDGF integ inh; in the data active = activation above about 8.9%
# TRFRET interf: counter-screen for LEDGF/p75 integration inhibitors: TR-FRET optical interference; shares compounds with LEDGF integ inh; TR-FRET optical interference counterscreen, HIV-1 IN multimerization; AID 1053135; inhibition, % at 7.7 µM; 2,000 tested, under 10 active;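 active = inhibition above the mean over all tested compounds plus 3 SD, which no compound reached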
# IN-LEDGF confirm: LEDGF/p75-dependent HIV-1 integration inhibition, confirmation. actives 36% (n = 2,000). inhibition, % at 3.7 µM. shares compounds with LEDGF integ inh. AID 1053136. TR-FRET LEDGF/p75-dependent HIV-1 integration, biochemical; in the data active = inhibition above about 14%
# Numbers stand for hits; . = inactive; / = not tested or not shown.
SMILES,mABHD4 FP,HTRA1 inhibitor,DAGLB inh,LEDGF integ inh,PRMT1 FP inh,rCAG RNA binder,IN multimer act,TRFRET interf,IN-LEDGF confirm
COc1ccc(N=C2S/C(=C\c3ccco3)C(=O)N2CC(C)C)cc1,.,.,.,.,.,.,/,/,/
COC(=O)c1ccc(CN2CCN(C3CCCC3)C(CCO)C2)cc1 (configuration not stated),.,.,.,.,.,.,/,/,/
NC(c1csc(Nc2ccccn2)n1)C1CCCCC1 (configuration not stated),.,/,/,14,.,.,.,.,.
Cc1ccc(NC(=O)NCCc2ccc(S(N)(=O)=O)cc2)cc1,.,.,.,.,.,.,/,/,/
CCCC(=O)N1CCCC1(C)C(=O)Nc1cc(C)ccc1C (configuration not stated),.,/,/,85,.,.,.,.,.
CN1C2CCC1CC(NC(=O)c1cc(S(=O)(=O)N(C)C)c(Cl)cc1Cl)C2 (configuration not stated),.,.,.,.,.,.,/,/,/
O=C(Nc1ccc2c(c1)oc1ccc(S(=O)(=O)N3CCCC3)cc12)C1CC1,.,.,.,24,.,.,.,.,.
CCN1CCN(C(c2cc3cccc(C)c3[nH]c2=O)c2nnnn2Cc2ccccc2)CC1 (configuration not stated),.,.,.,.,.,.,/,/,/
Cc1ccc(NC(=O)CN2C(=O)N/C(=C/c3ccco3)C2=O)cc1,.,.,.,21,.,.,14,.,26
COC(=O)c1scc(C)c1NC(=O)c1ccc(Cl)cc1,/,.,.,/,/,/,/,/,/
CCCCn1c(NS(=O)(=O)c2ccccc2)c(S(=O)(=O)c2ccc(C)cc2)c2nc3ccccc3nc21,.,.,.,23,.,.,.,.,73
O=C(NN=Cc1ccc(F)cc1)c1ccccc1NS(=O)(=O)c1cccs1,.,.,.,.,.,.,/,/,/
O=C(NCc1ccco1)c1ccc(S(=O)(=O)N2CCOCC2)cc1,.,.,.,14,.,.,.,.,20
CC(=O)N1CCc2cc3nc(C)cc(C)c3cc21,.,.,.,52,.,.,.,.,.
O=C(/C=C/c1ccc([N+](=O)[O-])cc1)OCc1cnc(-c2ccccc2)o1,.,.,.,.,.,.,/,/,/
N#Cc1ccc(C(=O)N(Cc2ccccc2)c2ccccc2)cc1,.,.,.,14,.,.,.,.,.
C/C(=N\N1C(=O)c2ccccc2C1=O)c1cccc([N+](=O)[O-])c1,.,.,.,.,.,.,/,/,/
O=c1c(Br)ccc(Br)cc1Br,.,.,.,15,62,.,.,.,30
O=C(O)CCCC(=O)Nc1ccc(N2CCCC2)cc1,.,.,.,14,.,.,12,.,.
COc1ccc(NC(=S)N(CCCN2CCCCC2)Cc2cccs2)cc1,.,.,.,87,.,.,.,.,.
CCn1c(SCC(=O)N2CCCCC2)nnc1-c1ccc(S(=O)(=O)N2CCN(C)CC2)cc1,.,.,.,.,.,.,/,/,/
Cc1ccccc1NCc1ccc(O)c2ncccc12,.,.,.,.,.,.,/,/,/
Cc1ccc(C)c(S(=O)(=O)C(C#N)c2nc3ccccc3nc2N2CCCC2)c1 (configuration not stated),.,.,.,.,.,.,/,/,/
O=C(Nc1ccccc1C(=O)N1CCN(c2cccc(Cl)c2)CC1)C1=CSCCO1,.,.,.,81,.,.,.,.,.
Cc1ccc(C(=O)ONc2ccc(N=NC(=O)c3ccccc3O)cc2)cc1,.,.,.,20,.,.,.,.,.
CC(NCc1ccc(S(N)(=O)=O)cc1)C(=O)Nc1cccc(Cl)c1 (configuration not stated),.,.,.,.,.,.,/,/,/
CCN1CCc2c(sc3c2c(NCc2ccco2)nc2nnnn23)C1,.,.,.,.,.,.,/,/,/
Cc1cccc2cc(CN(Cc3ccc(F)cc3)C(=O)N3CCOCC3)c(=O)[nH]c12,.,.,.,14,.,.,.,.,.
Cc1cc(=O)oc2cc(NC(=O)CC3(CC(=O)O)CCCC3)ccc12,.,/,/,21,.,.,.,.,.
